We go through five molecules from ChEMBL document CHEMBL2074042, “beta-lactam antibiotics as substrates for OCTN2, an organic cation/carnitine transporter” (J Biol Chem, 2000).

Common to all, as to type: functional, cell-based
For series [1], the target named is T1, Organic cation/carnitine transporter 2 (Homo sapiens, UniProt O76082).
T1 sequence (O76082 whole entry): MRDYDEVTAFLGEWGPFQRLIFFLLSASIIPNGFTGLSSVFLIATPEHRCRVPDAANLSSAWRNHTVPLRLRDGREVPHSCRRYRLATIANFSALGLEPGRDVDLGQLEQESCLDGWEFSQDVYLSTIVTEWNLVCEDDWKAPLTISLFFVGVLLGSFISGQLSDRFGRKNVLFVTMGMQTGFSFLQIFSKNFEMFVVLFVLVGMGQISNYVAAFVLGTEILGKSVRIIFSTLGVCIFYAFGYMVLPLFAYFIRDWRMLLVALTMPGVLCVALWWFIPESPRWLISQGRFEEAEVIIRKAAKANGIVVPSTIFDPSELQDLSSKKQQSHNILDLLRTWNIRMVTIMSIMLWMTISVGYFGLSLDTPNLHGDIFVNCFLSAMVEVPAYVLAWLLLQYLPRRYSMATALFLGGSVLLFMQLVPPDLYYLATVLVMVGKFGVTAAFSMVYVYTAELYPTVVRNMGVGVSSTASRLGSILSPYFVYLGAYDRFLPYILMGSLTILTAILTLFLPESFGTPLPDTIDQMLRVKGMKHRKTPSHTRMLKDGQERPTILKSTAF
Briefly: TP_TRANSPORTER: inhibition of Carnitine uptake (Carnitine: 0.02 uM, Ampicillin: 2500 uM) in OCTN2-expressing HeLa cells.

Series [2] addresses T1, Organic cation/carnitine transporter 2. The series is described as follows: (§1) TP_TRANSPORTER: inhibition of Carnitine uptake (Carnitine: 0.02 uM, Cefadroxil: 2500 uM) in OCTN2-expressing HeLa cells. The gist of the method:
(§2)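 HeLa cells expressed human or rat OCTN2 cDNA by vaccinia virus/T7 system. [3H]carnitine (20 nM) uptake for 30 min at room temperature in Na+-containing Hepes/Tris buffer, pH 7.5, with β-lactam at 2.5 mM. Lysate radioactivity counted. Endogenous activity from vector-only cells subtracted. Four measurements from two transfections.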

In series [3] the target is T2, Organic cation/carnitine transporter 2 (Rattus norvegicus, UniProt O70594).
T2 sequence (O70594 whole entry): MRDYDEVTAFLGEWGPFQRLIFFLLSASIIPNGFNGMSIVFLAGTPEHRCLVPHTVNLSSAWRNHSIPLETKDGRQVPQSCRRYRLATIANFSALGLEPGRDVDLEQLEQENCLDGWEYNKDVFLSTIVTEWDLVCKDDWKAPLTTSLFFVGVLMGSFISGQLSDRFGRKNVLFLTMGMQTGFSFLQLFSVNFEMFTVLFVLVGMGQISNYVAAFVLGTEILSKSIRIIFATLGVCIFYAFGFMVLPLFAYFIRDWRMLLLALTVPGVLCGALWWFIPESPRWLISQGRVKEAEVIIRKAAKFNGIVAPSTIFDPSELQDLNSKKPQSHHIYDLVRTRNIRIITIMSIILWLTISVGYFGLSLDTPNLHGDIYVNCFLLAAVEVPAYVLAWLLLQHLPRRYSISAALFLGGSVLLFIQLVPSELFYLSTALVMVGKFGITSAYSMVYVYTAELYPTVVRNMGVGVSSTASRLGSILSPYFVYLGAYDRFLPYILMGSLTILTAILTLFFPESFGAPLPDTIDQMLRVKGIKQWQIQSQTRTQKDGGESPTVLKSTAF
Described as §1. Conditions: human. The gist of the method:
as §2

In series [4] the target is T1, Organic cation/carnitine transporter 2. The series is described as follows: TP_TRANSPORTER: inhibition of Carnitine uptake (Carnitine: 0.02 uM, Cefdinir: 2500 uM) in OCTN2-expressing HeLa cells.
For series [5], the target named is T3, Solute carrier family 15 member 1 (Homo sapiens) (UniProt P46059).
T3 sequence (whole entry): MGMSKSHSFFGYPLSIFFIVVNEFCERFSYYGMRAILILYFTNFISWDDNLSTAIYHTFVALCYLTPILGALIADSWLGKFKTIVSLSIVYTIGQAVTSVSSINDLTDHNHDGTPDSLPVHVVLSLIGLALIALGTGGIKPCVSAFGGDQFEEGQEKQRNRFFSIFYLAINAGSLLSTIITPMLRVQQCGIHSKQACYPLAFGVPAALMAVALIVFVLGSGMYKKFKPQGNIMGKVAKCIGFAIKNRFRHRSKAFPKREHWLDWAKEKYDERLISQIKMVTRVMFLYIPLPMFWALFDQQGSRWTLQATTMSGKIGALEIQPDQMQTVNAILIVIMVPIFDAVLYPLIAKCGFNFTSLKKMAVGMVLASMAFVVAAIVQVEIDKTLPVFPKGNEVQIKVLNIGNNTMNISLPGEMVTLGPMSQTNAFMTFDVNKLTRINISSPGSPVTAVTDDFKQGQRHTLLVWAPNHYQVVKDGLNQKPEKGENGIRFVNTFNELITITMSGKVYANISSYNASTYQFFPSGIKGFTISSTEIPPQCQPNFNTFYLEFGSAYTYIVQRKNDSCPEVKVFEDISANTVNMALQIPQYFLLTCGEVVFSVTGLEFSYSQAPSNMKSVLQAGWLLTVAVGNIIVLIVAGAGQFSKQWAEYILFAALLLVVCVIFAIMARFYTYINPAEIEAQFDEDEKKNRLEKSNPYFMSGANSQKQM
Briefly: TP_TRANSPORTER: inhibition of Gly-Sar uptake (Gly-Sar: 50 uM, Cefepime: 2500uM) in PEPT1-expressing HeLa cells. The gist of the method: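 HeLa cells expressing human PEPT1 cDNA. [14C]glycylsarcosine (50 μM) uptake for 5 min in Mes/Tris buffer, pH 6.0, giving an H+ gradient, with test compound at 2.5 mM. Vector-transfected uptake subtracted. Percent of control, n=3, mean ± S.E.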

In series [6] the target is T4, Solute carrier family 15 member 2 (Rattus norvegicus) (UniProt Q63424).
T4 sequence (whole entry): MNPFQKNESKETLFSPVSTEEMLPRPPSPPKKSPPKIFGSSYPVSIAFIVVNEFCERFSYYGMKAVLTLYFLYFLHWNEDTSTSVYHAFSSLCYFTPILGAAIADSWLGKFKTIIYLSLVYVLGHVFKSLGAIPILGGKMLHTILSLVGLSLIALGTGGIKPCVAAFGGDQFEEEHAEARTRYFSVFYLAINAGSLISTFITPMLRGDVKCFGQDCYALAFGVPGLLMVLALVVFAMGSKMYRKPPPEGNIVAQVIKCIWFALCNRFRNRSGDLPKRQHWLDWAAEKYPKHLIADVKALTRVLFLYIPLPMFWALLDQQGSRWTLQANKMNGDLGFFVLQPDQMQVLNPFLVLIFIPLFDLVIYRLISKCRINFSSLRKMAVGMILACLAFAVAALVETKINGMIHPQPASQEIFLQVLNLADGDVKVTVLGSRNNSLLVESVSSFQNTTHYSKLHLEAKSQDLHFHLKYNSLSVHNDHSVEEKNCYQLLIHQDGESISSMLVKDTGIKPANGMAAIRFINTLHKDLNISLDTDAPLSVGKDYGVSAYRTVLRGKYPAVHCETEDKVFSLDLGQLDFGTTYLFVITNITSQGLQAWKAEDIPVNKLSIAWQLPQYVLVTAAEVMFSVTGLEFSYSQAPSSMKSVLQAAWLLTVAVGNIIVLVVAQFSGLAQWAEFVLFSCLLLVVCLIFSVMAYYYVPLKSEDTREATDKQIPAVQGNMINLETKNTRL
Briefly: TP_TRANSPORTER: inhibition of Gly-Sar uptake (Gly-Sar: 25 uM, Cefepime: 2500uM) in PEPT2-expressing HeLa cells. The gist of the method: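 HeLa cells expressing rat PEPT2 cDNA. [14C]glycylsarcosine (25 μM) uptake for 5 min under an inward H+ gradient in Mes/Tris buffer, pH 6.0, with test compound at 2.5 mM. Vector-cell uptake subtracted. Results as percent of control, three independent measurements, mean ± S.E.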

Series [7] has as its target T1, Organic cation/carnitine transporter 2. Briefly: TP_TRANSPORTER: inhibition of Carnitine uptake (Carnitine: 0.02 uM) in OCTN2-expressing HeLa cells.
The target in series [8] is T5, OCTN2 (organic cation/carnitine transporter 2) (Rattus norvegicus, UniProt O70594).
T5 sequence (O70594 whole entry): T2 sequence (O70594 whole entry)
The series is described as follows: TP_TRANSPORTER: inhibition of Carnitine uptake (Carnitine: 0.02 uM, Cefepime: 2500 uM) in OCTN2-expressing HeLa cells. More on the design: scale not given: the % may be the effect or the level left. Conditions: human, probe carnitine (0.02 uM), read-out: Activity. The gist of the method: as §2

Series [9] addresses T1, Organic cation/carnitine transporter 2. The series is described as follows: TP_TRANSPORTER: inhibition of Carnitine uptake (Carnitine: 0.02 uM, Cefixime: 2500 uM) in OCTN2-expressing HeLa cells.

As to `CC1(C)S[C@@H]2[C@H](NC(=O)[C@H](N)c3ccccc3)C(=O)N2[C@H]1C(=O)O` [AMPICILLIN], the Activity result in series [1] was “is not an inhibitor [-]”.

`CC1=C(C(=O)O)N2C(=O)[C@@H](NC(=O)[C@H](N)c3ccc(O)cc3)[C@H]2SC1` [CEFADROXIL]: the Activity result in [2] and in [3] was “is not an inhibitor [-]” each time.

On to `C=CC1=C(C(=O)O)N2C(=O)[C@@H](NC(=O)/C(=N\O)c3csc(N)n3)[C@H]2SC1` [CEFDINIR], for which the Activity entry in series [4] is “is not an inhibitor [-]”.

Regarding `CO/N=C(\C(=O)N[C@@H]1C(=O)N2C(C(=O)[O-])=C(C[N+]3(C)CCCC3)CS[C@H]12)c1csc(N)n1` [CEFEPIME], the Activity entry in series [5] and in series [6] was “is not an inhibitor [-]” in each case. The molecule further returned an IC50 in series [7] of 1700 µM. Moreover, in series [8], the activity at 2500 µM was determined as 28%.

Take `C=CC1=C(C(=O)O)N2C(=O)[C@@H](NC(=O)/C(=N\OCC(=O)O)c3csc(N)n3)[C@H]2SC1` [CEFIXIME]: the Activity result in series [9] is “is not an inhibitor [-]”.
